{"data": "Results gathered from unrelated publications", "note": "Lines come from different studies, so protocols differ."}
{"Structure (SMILES)": "CCCCCCC#Cc1cncc(-c2nnc(Sc3ccc([N+](=O)[O-])cc3[N+](=O)[O-])n2C)c1", "tested on": "Mycobacterium tuberculosis", "test": "microbial growth", "system": "ERDMAN", "endpoint": "IC90", "value": "1.2 µM"}
{"Structure (SMILES)": "N.N.[Cl][Pt][Cl]", "tested on": "CCD-18Co", "test": "cell growth or viability, MTS", "conditions": "72 h", "endpoint": "IC50", "value": "64 µM"}
{"Structure (SMILES)": "Nc1nc(O)c2ncn(COC(CO)CO)c2n1", "tested on": "Human betaherpesvirus 5", "test": "viral replication, inhibitor", "system": "HFF", "endpoint": "EC50", "value": "1.6 µM"}
{"Structure (SMILES)": "CO[C@H]1/C=C/O[C@@]2(C)Oc3c(C)c(O)c4c(O)c(c(/C=N/N5CCN(C)CC5)c(O)c4c3C2=O)NC(=O)/C(C)=C\\C=C\\[C@H](C)[C@H](O)[C@@H](C)[C@@H](O)[C@@H](C)[C@H](OC(C)=O)[C@@H]1C", "tested on": "Mycobacterium tuberculosis", "test": "microbial growth", "system": "ERDMAN", "endpoint": "IC50", "value": "0.031 µM"}
{"Structure (SMILES)": "O=c1[nH]c2cc(-c3ccc(Cl)cc3)ccc2c(=O)n1O", "tested on": "Human betaherpesvirus 5", "test": "viral replication, inhibitor", "conditions": "10 µM, 7 days", "endpoint": "inhibition", "value": "102%"}
{"Structure (SMILES)": "Nc1ncnc2c([C@@H]3N[C@H](CO)[C@@H](O)[C@H]3O)c[nH]c12", "tested on": "human respiratory syncytial virus", "test": "viral replication, inhibitor", "system": "MA104", "conditions": "28.4 µM", "endpoint": "inhibition", "value": "102%"}
{"Structure (SMILES)": "O=c1[nH]c2cc(-c3ccc(Cl)cc3)sc2c(=O)n1O", "tested on": "Human betaherpesvirus 5", "test": "viral replication, inhibitor", "conditions": "10 µM, 7 days", "endpoint": "inhibition", "value": "70%"}
{"Structure (SMILES)": "CCOC(=O)C1=C(N)N(c2ccc(C(=O)OCC)cc2)C(O)=C(C#N)C12C(=O)Nc1ccccc12 (stereo not shown)", "tested on": "HepG2", "test": "cell growth or viability, MTT", "conditions": "100 µM, 24 h", "endpoint": "viability", "value": "7.8%"}
{"Structure (SMILES)": "CCN1CC2(CCN(CCc3cc(F)ccc3F)CC2)O[C@H](C)C1=O", "test": "thermal pain", "system": "rat", "conditions": "intraperitoneal", "endpoint": "ED50", "value": "1.85 mg/kg"}
{"Structure (SMILES)": "CCCCCCC#Cc1cncc(-c2nnc(SCc3ccc(Cl)cc3)n2C)c1", "tested on": "Mycobacterium tuberculosis", "test": "microbial growth", "system": "ERDMAN", "endpoint": "IC90", "value": "8.1 µM"}
{"Structure (SMILES)": "O=C(NCc1ccc(Cl)c(Cl)c1)c1nc(Cl)c2cccnc2c1O", "tested on": "Human betaherpesvirus 5", "test": "viral replication, inhibitor", "system": "HFF", "endpoint": "EC50", "value": "9.7 µM"}
{"Structure (SMILES)": "NNC(=O)c1ccncc1", "tested on": "Mycobacterium tuberculosis", "test": "microbial growth", "endpoint": "IC50", "value": "0.12 µM"}
{"Structure (SMILES)": "O=C1c2ccccc2C(c2ccccc2)C(=O)N1O (stereo not shown)", "tested on": "Human betaherpesvirus 5", "test": "viral replication, inhibitor", "conditions": "10 µM, 7 days", "endpoint": "inhibition", "value": "23%"}
